Measured values gathered from unrelated publications.
Protocols differ between the studies behind these lines.
Effect on: enzyme activity
Action: inhibitor
ABL1 G250E: Tyrosine-protein kinase ABL1 (ABL1, Homo sapiens, UniProt P00519, G250E)
ABL1: Tyrosine-protein kinase ABL1 (ABL1, Homo sapiens, UniProt P00519)
ABL1 E255K: Tyrosine-protein kinase ABL1 (ABL1, Homo sapiens, UniProt P00519, E255K)

COc1cc2ncnc(Nc3ccc(Oc4ccccc4)c(C)c3C)c2cc1OC — inhibition (ABL1 G250E; 1 µM): 4%
CNCc1ccc(-c2cc(-c3nc(-c4ccc(S(=O)(=O)C(C)C)cc4)cnc3N)on2)cc1 — inhibition (ABL1; 0.4 µM): 11%
CCOc1cc(-c2nncn2C)ccc1Nc1ncc2cc(C)nc(NCC(C)(C)C)c2n1 — inhibition (ABL1; FRET; 1 µM): < 15%
O=C(CSc1nc2nccnc2c(=O)n1CCc1ccccc1)Nc1nccs1 — inhibition (ABL1; 10 µM): 4%
COc1cc2nccc(Oc3ccc(NC(=O)c4c5n(n(-c6ccc(F)cc6)c4=O)CCCC5)cc3)c2cc1OC — inhibition (ABL1; 0.1 µM): 26%
CNc1cccc2cc(C(=O)Nc3ccc(C(=O)O)cc3)c(=O)[nH]c12 — inhibition (Tyrosine-protein kinase ABL1 (ABL1, Homo sapiens, UniProt P00519, Q252H); 10 µM): 0.4%
CNC(=O)c1cc2c(Oc3ccc(NC(=O)C4(C(=O)Nc5ccc(F)cc5)CC4)cc3)ccnc2cc1OC — inhibition (Tyrosine-protein kinase ABL1 (ABL1, Homo sapiens, UniProt P00519, T315I); radiometric; 1 µM): 75%
CC/C(=N\NC(=O)NCc1cccc(O)c1)c1ccc(O)c(C)c1O — inhibition (ABL1 E255K; 0.1 µM): -3.4%
CN(C)C1CCN(CC#Cc2nn(C3CCCC3)c3nc(NCc4ccccc4)ncc23)C1 (stereo not shown) — inhibition (ABL1; FRET; 0.1 µM): 1%
COc1cc(-c2cc(-c3ccc(N4CCNCC4)cc3)cnc2N)cc(OC)c1OC — inhibition (Tyrosine-protein kinase ABL1 (ABL1, Homo sapiens, UniProt P00519, H396P); 0.1 µM): 87%
COc1cc2ncnc(Nc3ccc(Oc4ccccc4)cc3C)c2cc1OC — inhibition (ABL1 G250E; 1 µM): 14%
CS(=O)(=O)Nc1cccc(-c2csc(NC(=O)CSc3nc4nccnc4c(=O)n3CCc3ccccc3)n2)c1 — inhibition (ABL1 E255K; 10 µM): -2%
C=CC(=O)Nc1cc(Nc2nccc(Nc3cc(Cl)c(F)cc3C(C)(C)O)n2)c(OC)cc1N1CC[C@@H](N(C)C)C1 — inhibition (ABL1; 1 µM): 6%
